Test results as given in ChEMBL document CHEMBL1128279, “Potent inhibitors of human inosine monophosphate dehydrogenase type II. Fluorine-substituted analogues of thiazole-4-carboxamide adenine dinucleotide” (J Med Chem, 1995).

Assays:
[1] = target: Inosine-5'-monophosphate dehydrogenase 2 (Homo sapiens) (UniProt P12268); assay: Inhibitory binding constant was determined against human Inosine-5'-monophosphate dehydrogenase 2 (IMPDH type II) from intercept of Michaelis-Menten plot
How it was run: (§1)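 Human IMPDH type II, stored at -70 °C in 20 mM Tris-HCl pH 8, 20 mM KCl, 1 mM EDTA, 1 mM DTT, thawed and filtered before use. Assay at 37 °C, started by adding enzyme, with saturating IMP. NADH formation read at 340 nm for 2–10 min. NAD at 20, 40, 80 and 160 µM, with two or three inhibitor levels. Kii (intercept) and Kis (slope) obtained by direct least-squares fit to the noncompetitive equation.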

[2] = target: Inosine-5'-monophosphate dehydrogenase 2 (Homo sapiens) (UniProt P12268); assay: Inhibitory binding constant was determined against human Inosine-5'-monophosphate dehydrogenase 2 (IMPDH type II) from slope of Michaelis-Menten plot; how it was run: as §1

Inosine-5'-monophosphate dehydrogenase 2 (Homo sapiens), sequence (P12268 2-514 limits assumed): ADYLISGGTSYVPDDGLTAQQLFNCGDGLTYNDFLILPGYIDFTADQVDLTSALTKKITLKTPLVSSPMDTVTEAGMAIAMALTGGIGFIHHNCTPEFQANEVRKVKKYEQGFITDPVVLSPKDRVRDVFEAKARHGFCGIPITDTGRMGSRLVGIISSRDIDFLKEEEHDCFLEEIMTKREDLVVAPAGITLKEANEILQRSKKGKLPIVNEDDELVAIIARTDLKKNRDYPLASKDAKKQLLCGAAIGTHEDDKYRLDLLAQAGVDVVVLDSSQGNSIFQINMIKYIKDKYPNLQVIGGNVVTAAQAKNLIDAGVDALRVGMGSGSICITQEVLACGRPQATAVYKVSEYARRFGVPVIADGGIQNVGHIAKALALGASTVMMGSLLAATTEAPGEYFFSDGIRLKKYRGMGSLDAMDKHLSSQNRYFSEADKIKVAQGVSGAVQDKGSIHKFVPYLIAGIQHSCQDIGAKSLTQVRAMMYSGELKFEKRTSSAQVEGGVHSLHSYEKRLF

| Kii [1] [µM] | Kis [2] [µM] | SMILES |
| --- | --- | --- |
| 0.7 | 1.5 | NC(=O)c1csc([C@@H]2O[C@H](COP(=O)(O)OP(=O)(O)OC[C@@H]3O[C@H](n4cnc5c(N)ncnc54)[C@@H](O)[C@H]3F)[C@@H](O)[C@H]2O)n1 |
| 2.9 | 13 | NC(=O)c1csc([C@@H]2O[C@H](COP(=O)(O)OP(=O)(O)OC[C@@H]3O[C@H](n4cnc5c(N)ncnc54)[C@H](F)[C@H]3O)[C@@H](O)[C@H]2O)n1 |
| 0.11 |  | NC(=O)c1csc([C@@H]2O[C@H](COP(=O)(O)CP(=O)(O)OC[C@@H]3O[C@H](n4cnc5c(N)ncnc54)[C@@H](O)[C@H]3O)[C@@H](O)[C@H]2O)n1 |
| 0.17 | 0.3 | NC(=O)c1csc([C@@H]2O[C@H](COP(=O)(O)C(F)(F)P(=O)(O)OC[C@@H]3O[C@H](n4cnc5c(N)ncnc54)[C@@H](O)[C@H]3O)[C@@H](O)[C@H]2O)n1 |
| 0.5 | 6 | NC(=O)c1csc([C@@H]2O[C@H](COP(=O)(O)OP(=O)(O)OC[C@@H]3O[C@H](n4cnc5c(N)ncnc54)[C@@H](F)[C@H]3O)[C@@H](O)[C@H]2O)n1 |
| 0.19 | 0.3 | NC(=O)c1csc([C@H]2O[C@@H](COP(=O)(O)OP(=O)(O)OC[C@H]3O[C@@H](n4cnc5c(N)ncnc54)[C@H](O)[C@@H]3O)[C@H](O)[C@@H]2O)n1 |
